Screening results deposited in PubChem by several laboratories.
This is a sample that favours compounds with a hit; in the whole collection about 2.2% have one here.
EBV gp42 block: Epstein-Barr virus gp42 inhibitors, primary screen, biochemical, uHTS, fluorescence polarization; Fluorescence polarization binding assay, mP read-out; inhibition, % (tested at 21.74 µM); 0.42% of 220,000 active; AID 1085, 2008; in the data active = inhibition above about 50%
MEX-5 binding: MEX-5 zinc finger RNA-binding disruptors – biochemical, C. elegans, fluorescence polarization, MLPCN library, primary screen; Zinc finger protein mex-5 (Caenorhabditis elegans), Q9XUB2; MEX-5/FITC-TCR2 RNA binding; active compounds read low; activity score (negative = inhibition of binding), % at 10 µM; 0.38% of 300,000 active;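 active = inhibition past about -25% in most replicates, and total fluorescence under double the plate's negative control median, limit read from the data; inconclusive = replicates evenly split on the limit, or fluorescence at least double controls; inactive = too little inhibition in most replicates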;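 also: 0% = DMSO and -100% = 5 µM competing unlabeled TCR2 RNA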
Target sequence (Q9XUB2 whole entry, looked up): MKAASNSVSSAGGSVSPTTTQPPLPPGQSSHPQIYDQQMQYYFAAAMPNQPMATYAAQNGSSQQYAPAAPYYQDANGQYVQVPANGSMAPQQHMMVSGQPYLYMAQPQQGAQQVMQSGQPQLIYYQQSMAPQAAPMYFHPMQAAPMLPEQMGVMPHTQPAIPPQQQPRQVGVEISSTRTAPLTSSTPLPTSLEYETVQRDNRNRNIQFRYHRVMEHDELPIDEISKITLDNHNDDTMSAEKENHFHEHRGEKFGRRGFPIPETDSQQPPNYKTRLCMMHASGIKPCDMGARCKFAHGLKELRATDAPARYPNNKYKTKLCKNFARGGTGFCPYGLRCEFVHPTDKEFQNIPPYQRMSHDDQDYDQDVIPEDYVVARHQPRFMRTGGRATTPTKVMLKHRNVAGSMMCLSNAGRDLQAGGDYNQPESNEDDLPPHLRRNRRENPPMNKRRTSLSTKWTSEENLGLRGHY
VIM-2 inh: VIM-2 metallo-beta-lactamase inhibitors, primary screen, biochemical, epi-absorbance readout, Pseudomonas aeruginosa enzyme | inhibition, % at 5.6 µM | 0.89% of 290,000 active | purified VIM-2, nitrocefin hydrolysis, epi-absorbance fluorescence;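 active = inhibition above the mean of all tested compounds plus 3 SD, cutoff set per screening run, cut at about 7.5% in these data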;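 also: red hydrolysis product quenches plate fluorescence so inhibitors raise well fluorescence; 0% = enzyme with DMSO and 100% = DMSO without enzyme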
IMP-1 inh-1: IMP-1 metallo-beta-lactamase inhibitors, primary screen, biochemical, epi-absorbance readout, Pseudomonas aeruginosa enzyme; purified IMP-1, nitrocefin hydrolysis, epi-absorbance fluorescence; inhibition, % at 5.6 µM; 0.45% of 290,000 active;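 active = inhibition above the mean plus 3 SD of all compounds in the same screening run, cut at about 4.5% in these data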;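 also: 0% = IMP-1 with DMSO and 100% = DMSO wells lacking enzyme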
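Assay system: purified recombinant IMP-1 beta-lactamase. Input: IMP-1 0.2 nM before substrate addition. Buffer or medium: Zinc- and detergent-supplemented HEPES buffer, pH 7.1. Schedule: 25 °C, 15 min preincubation, 25 min reaction. Signal: Epi-absorbance fluorescence, 480 nm excitation, 530 nm emission. Evaluation: percent inhibition from optical density relative to buffer-blank wells.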
Bcl-xL primary: inhibitors of human Bcl-xL, primary screen, biochemical, fluorescence polarization, HTS; Bcl-2-like protein 1 (Homo sapiens), Q07817; GST-Bcl-xL / FITC-Bim BH3 peptide fluorescence polarization; inhibition, % at 10.9 µM; 0.7% of 320,000 active; AID 2129, 2009;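 active = inhibition above the mean of all tested compounds plus 3 SD, cutoff set per campaign, cut at about 30% in these data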;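 also: 0% = DMSO wells and 100% = unlabeled Bim-BH3 peptide competitor; inhibitors lower millipolarization by displacing the labeled peptide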
GLD-1 RNA inh: GLD-1/TGE RNA complex disruptors, primary screen, biochemical, fluorescence polarization. 0.44% of 320,000 active. AID 2280, 2010. purified GLD-1 + fluorescein TGE RNA. inhibition, % at 5.96 µM. Female germline-specific tumor suppressor gld-1 (Caenorhabditis elegans), Q17339;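 active = percent inhibition above a per-plate cutoff, the plate mean of test compounds plus 3 SD, cut at about 30% in these data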;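 also: 0% = DMSO wells with GLD-1 and probe and 100% = wells lacking GLD-1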
IMP-1 inh-2: IMP-1 metallo-beta-lactamase inhibitors, confirmation, selectivity assay for selective VIM-2 inhibitor project, biochemical, epi-absorbance readout, triplicate | shares compounds with VIM-2 inh | purified IMP-1, nitrocefin hydrolysis, epi-absorbance fluorescence | inhibition, % at 5.6 µM | 1,300 tested, under 10 active | AID 1856, 2009; call rule not given here;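 also: 0% = enzyme with vehicle and 100% = vehicle without enzyme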
VIM-2 FRET ctr: VIM-2 inhibitors in FRET format, confirmation, artefact control for selective VIM-2 inhibitor project, biochemical, epi-absorbance artifact exclusion; inhibition, % at 5.6 µM; shares compounds with VIM-2 inh; purified VIM-2, CCF2 FRET substrate hydrolysis; 23% of 1,300 active;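 active = inhibition above the mean of all tested compounds plus 3 SD, cut at about 19% in these data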;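 also: 0% = VIM-2 plus DMSO and 100% = no enzyme wells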
TEM-1 inh: TEM-1 serine beta-lactamase inhibitors, counter-screen for VIM-2 inhibitor project, biochemical, epi-absorbance, HTS | shares compounds with VIM-2 inh | Purified TEM-1, nitrocefin hydrolysis, epi-absorbance fluorescence | inhibition, % at 5.6 µM | 3% of 1,300 active | AID 1866, 2009;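 active = inhibition above that campaign's mean inhibition plus 3 SD, cut at about 0.46% in these data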;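 also: 0% = TEM-1 with DMSO and 100% = TEM-1 with 100 µM potassium clavulanate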
VIM-2 confirm 2: VIM-2 metallo-beta-lactamase inhibitors, confirmation, biochemical, epi-absorbance, hits shared with IMP-1 screen | inhibition, % at 5.6 µM | purified VIM-2, nitrocefin hydrolysis | shares compounds with VIM-2 inh | AID 2187, 2009 | 96% of 1,300 active;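 active = inhibition of the VIM-2 beta-lactamase enzyme above about 11% from the earlier first-round screen, limit read from the data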;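 also: 0% = VIM-2 with DMSO and 100% = buffer wells without enzyme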
The depositor's hits bear a star; ? = inconclusive; nt = no result given.

SMILES	EBV gp42 block	MEX-5 binding	VIM-2 inh	IMP-1 inh-1	Bcl-xL primary	GLD-1 RNA inh	IMP-1 inh-2	VIM-2 FRET ctr	TEM-1 inh	VIM-2 confirm 2
Cn1c2ccccc2c2nnc(SCCN3CCOCC3)nc21	nt	-2	17*	-2	nt	nt	-3	0	-9	23*
OC1=C(O)c2nc3cc(C(F)(F)F)ccc3nc21	-12	0	17*	1	1	4	-4	-1	-6	2
CC(=O)Nc1ccc(Oc2nc(-c3ccccn3)nc3ccccc23)cc1	-1	-4	2	-3	2	0	nt	nt	nt	nt
Cc1nn2c(NCCCn3ccnc3)cc(C(C)C)nc2c1-c1ccccc1	-11	0	20*	-1	7	-2	-3	-26	-6	29*
CCN(CC)CCNC(=O)c1cc2c(-c3cccc(OC)c3)nn(C)c2s1	nt	2	14*	-2	6	3	-2	4	-4	23*
Cc1cc(NCCCn2ccnc2)n2nc(-c3ccc(F)cc3)cc2n1	-3	0	41*	-1	0	2	0	-12	3.0*	67*
Cc1ccc(CSc2ccc3nnc(-c4ccccn4)n3n2)cc1	-13	0	21*	-3	3	7	-4	-3	-6	34*
CN(C)Cc1ccc(CNC(=O)COc2ccc3ccccc3c2)cc1	nt	1	-1	-4	3	-2	nt	nt	nt	nt
Nc1c(-c2ccc3c(c2)OCCO3)oc2ccccc2c1=O	nt	-2	2	-4	2	10	nt	nt	nt	nt
Cc1cccn2c(=O)c3cc(C(=O)NCCc4ccccc4)sc3nc12	nt	0	4	-2	11	2	nt	nt	nt	nt
Cc1ccccc1-c1nnc(-c2ccccc2)o1	-18	2	0	-3	-2	3	nt	nt	nt	nt
Cc1ccc(S(=O)(=O)N2CCCCC2)cc1C(=O)OC1CCCCC1=O (stereo not drawn)	nt	0	nt	nt	-7	4	nt	nt	nt	nt
COc1ccc(-c2nn(C)c3sc(C(=O)NCCN(C)C)cc23)cc1OC	nt	2	17*	-3	4	1	-3	-2	-6	30*
CCN(CC)C(=O)c1cc(-c2ccc3c(c2)OCO3)on1	nt	1	1	-1	6	0	nt	nt	nt	nt
CCOC(=O)[C@H]1[C@H]2COc3ccc(Cl)cc3[C@@H]2N2C(=O)c3ccc(Cl)cc3NC(=O)[C@@]12C	nt	nt	nt	nt	8	-5	nt	nt	nt	nt
